Compound activity: PubChem, Sanford-Burnham Center for Chemical Genomics
Shown are actives, neighbours in structure and some others; about 1.7% of the full set was active somewhere.
STEP inh: STEP (human) phosphatase inhibition; P54829; recombinant STEP, OMFP fluorogenic substrate, fluorescence; inhibition, % at 20 µM; 360,000 tested, 0.25% active; AID 588621;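 active = inhibition at 20 µM, scaled per plate between control wells, above about 37%, limit read from the data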
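Also added – OMFP at 25 µM · Test system – STEP tyrosine phosphatase · Technique – FITC-channel fluorescence of OMFP product · Schedule – 20 min at room temperature, dark · Evaluation – control-normalized % inhibition with plate pattern correction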
DNMT1 block: DNMT1 (human) enzyme inhibition | inhibition (reported as % activation of signal), % at 10 µM | AID 588458 | P26358 | 360,000 tested, 0.83% active | DNMT1 molecular beacon, Hinp1I cleavage, fluorescence; in the data active = inhibition above about 50%
Scp1 inh: inhibitors of human Scp-1 phosphatase. 340,000 tested, 0.88% active. inhibition, % at 20 µM. AID 493091. Recombinant Scp1, phosphopeptide, malachite green phosphate absorbance. Q9GZU7;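 active = inhibition above about 50% at 20 µM, limit read from the data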
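System: truncated SCP-1 phosphatase (76-261aa); medium: Tris acetate buffer pH 5.5 with MgCl2 and Tween-20; incubation: 45 min room-temperature reaction, 5 min colour, 30 min stabiliser; compound: single 20 µM dose, 1% DMSO; reagent: Phosphorylated 17-residue peptide substrate; read-out: % inhibition at 20 µM; technique: colorimetric free-phosphate detection, absorbance 630 nm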
SUMO1 PPI mod: SUMO1-SIM interaction modulation; AID 602429; inhibition, % at 20 µM; P63165; 360,000 tested, 0.33% active; SUMO1 binding to a labelled peptide, TR-FRET, 1 h; in the data active = inhibition above about 37%
LMPTP block: LMPTP (human) inhibition; P24666; recombinant LMPTP-A, OMFP fluorogenic substrate, fluorescence intensity; inhibition, % at 20 µM; 360,000 tested, 0.22% active; AID 651560;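 active = compounds that cut the enzyme signal by at least half of the control window in the single-dose screen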
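test system = LMPTP-A | amount = 0.625 nM LMPTP-A final | reagent = fluorogenic phosphatase substrate OMFP at 400 µM final | incubation = 50 min at room temperature | benchmarks = no-enzyme low control, uninhibited high control | medium = Bis-Tris pH 6.0, DTT, detergent | signal = fluorescence intensity of OMFP turnover product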
Scp-1 conf: Scp-1 (human) inhibition, single-dose confirmed | shares compounds with Scp1 inh | recombinant SCP-1 catalytic domain, phosphate release, malachite green absorbance | inhibition, % at 20 µM | 2,500 tested, 61% active
Scp-1 MG ctr: counter-screen for Scp-1 inhibitors: colorimetric interference. apparent inhibition (interference), % at 20 µM. 2,500 tested, under 10 active. Colorimetric interference counterscreen, malachite green absorbance 630 nm. shares compounds with Scp1 inh. AID 540313;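 note: compounds added after enzyme reaction finished so only phosphate colour detection is probed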
Scp1 DSF: validation of human Scp-1 inhibitors by thermal shift binding. 1,500 tested, 25% active. Recombinant SCP1, Sypro Orange thermal shift Tm. shares compounds with Scp1 inh. thermal shift relative to vanadate control, % at 40 µM;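 active = substances whose mean melting-temperature shift, as a percentage of the reference inhibitor's shift, reaches about 5.3%, limit read from the data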
Large screens that a line does not name were inactive (follow-up assays come after a bar, where shown).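 Rule for the calls, unless noted: active = inhibition of at least 30% at 20 µM; inactive = the rest.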

Nc1nnc(CCOc2ccccc2Cl)s1	none
COc1ccc2[nH]c(=O)c(CN(C(=O)c3ccco3)C(C)C)cc2c1	Scp1 inh 60 | Scp-1 conf inactive | Scp-1 MG ctr inactive
Cc1cc(C)c(NC(=S)N(CCc2ccncc2)C(C)C)c(C)c1	Scp1 inh 61 | Scp-1 conf inactive | Scp-1 MG ctr inactive
COc1ccc(C(=O)Nc2cc(C)on2)c(OC)c1	none
COc1ccc(-n2sc3ccccc3c2=O)cc1	none (no result: Scp1 inh)
O=C(Cc1ccc(S(=O)(=O)N2CCCC2)s1)N1CCN(c2ccccc2)CC1	none
COc1ccc(/C=N/NC(=O)C(Cc2c[nH]c3ccccc23)NC(=O)OCC(C)C)cc1[N+](=O)[O-] (stereo unspecified)	Scp1 inh 65 | Scp-1 conf inactive | Scp-1 MG ctr inactive
Cc1c(CCC(=O)O)c(=O)oc2c(C)c3occ(-c4ccc(Cl)cc4)c3cc12	Scp1 inh 64, LMPTP block 88 | Scp-1 conf 77 | Scp-1 MG ctr inactive | Scp1 DSF inactive
COC(=O)C1=C(COc2ccccc2)NC(=O)NC1c1ccc2ccccc2c1 (stereo unspecified)	Scp1 inh 50 (no result: STEP inh, DNMT1 block, SUMO1 PPI mod, LMPTP block) | Scp-1 conf 31 | Scp-1 MG ctr inactive | Scp1 DSF inactive
CCc1c(C)nc2nc(SCc3ccccc3)[nH]n2c1=O	none
CC(C)NC(=O)Cn1cc(S(=O)(=O)N2CCCC2)c(S(=O)(=O)N2CCCC2)c1	none
N#C/C(=C/c1ccc(-c2ccc(C(=O)O)c(Cl)c2)o1)C(=O)NCC1CCCO1 (stereo unspecified)	Scp1 inh 105.9 | Scp-1 conf 55.0 | Scp-1 MG ctr inactive | Scp1 DSF inactive
COc1cccc(N2[C@@H](CC(=O)O)c3cc(C(F)(F)F)ccc3S2(=O)=O)c1	Scp1 inh 104 | Scp-1 conf 69 | Scp-1 MG ctr inactive | Scp1 DSF inactive
CCN1CCN(c2ccc(NC(=O)c3cc4ccccc4cc3OC)cc2C)CC1	Scp1 inh 65 | Scp-1 conf inactive | Scp-1 MG ctr inactive
O=C(Nc1ccnn1C1CCN(Cc2ccc(CO)o2)CC1)c1ccc2c(c1)OCO2	none
COc1ccc2c(c1OC)C(=O)N(c1cccc(NC(C)=O)c1)C2	none
COCCN(C(=O)Cn1nnc2ccccc21)C(C(=O)NC1CCCCC1)c1ccc(OC)cc1OC (stereo unspecified)	Scp1 inh 71 | Scp-1 conf 48 | Scp-1 MG ctr inactive | Scp1 DSF inactive
COCCN1C(=O)c2oc3ccccc3c(=O)c2C1c1ccc(OC)c(OC)c1 (stereo unspecified)	Scp1 inh 60 | Scp-1 conf 44 | Scp-1 MG ctr inactive | Scp1 DSF inactive
O=C(N/N=C/c1ccccn1)c1cc(-c2cccc3ccccc23)n[nH]1	none
CCOC(=O)CN1C(=O)N[C@H](c2ccc(Br)cc2)C(C(C)=O)=C1C	Scp1 inh 76.2 | Scp-1 conf inactive | Scp-1 MG ctr inactive
COC(=O)[C@H](C)NC(=O)c1cc2c(cn1)[nH]c1ccccc12	none
CC(=O)OCC1=C(C(=O)O)N2C(=O)C(NC(=O)C(C)Cn3nc(C)c(Cl)c3C)C2SC1 (stereo unspecified)	Scp1 inh 53 | Scp-1 conf 67 | Scp-1 MG ctr inactive | Scp1 DSF inactive
COC(=O)c1sc(NC(=O)/C=C/c2ccc(C)cc2)nc1C	none
C/C(N)=C(/C#N)C(=O)CSc1nnc(Nc2cccc(C)c2)s1	Scp1 inh 64.0 | Scp-1 conf 74.3 | Scp-1 MG ctr inactive | Scp1 DSF inactive
Cc1ccc2nc(Cl)c(C3CC(c4cccs4)=NN3C(=O)CCCC(=O)O)cc2c1 (stereo unspecified)	Scp1 inh 96 | Scp-1 conf 85 | Scp-1 MG ctr inactive | Scp1 DSF inactive
O=c1oc2c(-c3ccc([N+](=O)[O-])cc3)cc(O)cc2s1	Scp1 inh 103, SUMO1 PPI mod 67 | Scp-1 conf 66 | Scp-1 MG ctr inactive | Scp1 DSF 10
CCOc1ccc(NC(=O)c2cc3cc4ccc(OC)cc4nc3o2)cc1	Scp1 inh 54.9 | Scp-1 conf 40.9 | Scp-1 MG ctr inactive | Scp1 DSF inactive
O=C(/C=C/c1ccco1)NCC(=O)N/N=C/c1ccc([N+](=O)[O-])cc1	Scp1 inh 76.0 | Scp-1 conf 79.5 | Scp-1 MG ctr inactive | Scp1 DSF 6.6
O=C(NC12CC3CC(CC(C3)C1)C2)c1cnccn1	Scp1 inh 50.5 | Scp-1 conf inactive | Scp-1 MG ctr inactive
COc1cccc(N=Nc2ccc(O)c3ncccc23)c1	none
COc1cccc(-c2cc(=O)c3cc(NC(=O)c4ccccc4)ccc3[nH]2)c1	none
CCn1c(C)[n+](CC)c2ccc(S(=O)(=O)N(C)C)cc21	Scp1 inh 89 | Scp-1 conf inactive | Scp-1 MG ctr inactive
Cc1ccc(S(=O)(=O)N2CCN(C(=O)Cc3ccc(S(=O)(=O)N4CCOCC4)s3)CC2)cc1	none
CC(CN1CC(=O)NC(=O)C1)N1CC(=O)NC(=O)C1 (stereo unspecified)	none (no result: Scp1 inh)
O=C1c2ccccc2C(=O)c2c1cccc2N1CCCC1	none
COc1ccccc1CNC(=O)COC(=O)c1cc(C)nc2ccccc12	none
Cc1ccc(S(=O)(=O)N(C)C[C@@H]2OCc3cnnn3CCCC(=O)N([C@@H](C)CO)C[C@@H]2C)cc1	none (no result: Scp1 inh)
C[C@H](CCC(=O)O)[C@H]1CC[C@H]2[C@@H]3CC[C@@H]4C[C@H](O)CC[C@]4(C)[C@H]3CC[C@]12C	Scp1 inh 58 | Scp-1 conf 56 | Scp-1 MG ctr inactive | Scp1 DSF inactive
COc1ccccc1CN1CC(C(=O)NCc2cc(C(C)C)no2)CCC1=O (stereo unspecified)	Scp1 inh 69.8 | Scp-1 conf inactive | Scp-1 MG ctr inactive
CCc1nnc(NC(=O)CCC(=O)N2CCN(C3c4ccccc4-c4ccccc43)CC2)s1	Scp1 inh 71.9 | Scp-1 conf inactive | Scp-1 MG ctr inactive
CCC(NC(=O)Cn1cnc2c(=O)n(C)c(=O)n(C)c21)c1ccccc1 (stereo unspecified)	none | Scp-1 conf inactive | Scp-1 MG ctr inactive
